Experimental data gathered from unrelated publications.
Target: Serine/threonine-protein kinase Sgk3 (SGK3, Homo sapiens, UniProt Q96BR1)
One construct used (Q96BR1 1-496): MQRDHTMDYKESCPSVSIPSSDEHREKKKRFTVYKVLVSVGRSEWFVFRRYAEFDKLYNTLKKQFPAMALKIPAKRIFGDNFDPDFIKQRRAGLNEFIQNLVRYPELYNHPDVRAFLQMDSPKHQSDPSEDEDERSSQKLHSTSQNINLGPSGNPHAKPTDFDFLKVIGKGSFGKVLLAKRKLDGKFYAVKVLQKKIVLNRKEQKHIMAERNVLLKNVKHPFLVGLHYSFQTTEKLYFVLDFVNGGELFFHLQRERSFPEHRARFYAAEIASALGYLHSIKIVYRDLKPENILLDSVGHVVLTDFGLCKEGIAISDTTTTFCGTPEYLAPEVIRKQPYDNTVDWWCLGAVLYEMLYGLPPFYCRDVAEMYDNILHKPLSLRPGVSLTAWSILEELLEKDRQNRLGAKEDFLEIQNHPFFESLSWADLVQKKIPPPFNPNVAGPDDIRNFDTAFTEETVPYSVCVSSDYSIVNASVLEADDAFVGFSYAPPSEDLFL

| Structure (SMILES) | effect on | method | tested at | remaining binding [%] |
| --- | --- | --- | --- | --- |
| O=C(NCCCC1CCCCC1)c1ccc(CNC(=O)c2cnn(-c3ccccc3)c2C(F)(F)F)cc1 | cell-free assay | competition with immobilised ligand | 0.1 µM | 92 |
| CNC(=O)[C@@H]1CC[C@@H](n2c(-c3ccc4cnccc4c3)nc3ccc(C(=O)NCc4cccc(C(N)=O)c4)cc32)C1 | binding | competition with immobilised ligand | 1 µM | 82 |
| Cn1cc(Cl)c2c(Oc3c(F)cc(Nc4cc(Cl)nc(N)n4)cc3F)ccnc21 | cell-free assay | competition with immobilised ligand | 0.1 µM | 90 |
| Cc1cnc(Nc2ccc(C(=O)N3CCC(N4CCCC4)CC3)cc2)nc1-c1cc2ccccc2s1 | binding | competition with immobilised ligand | 1 µM | 7.3 |
| C[C@@]1(Cc2ccc(C#N)cc2)C(=O)N(c2cc(Cl)cc(Cl)c2)c2ncc(C(=O)NC3(c4nc(C5CCC5)no4)CC3)n21 | cell-free assay | competition with immobilised ligand | 1 µM | 100 |
| O=C(Nc1c[nH]nc1C(=O)NC1CCNCC1)c1cc(F)cc(F)c1 | binding | competition with immobilised ligand | 1 µM | 100 |
| CCC(=N\O)/C(C)=C/c1ccc(F)cc1 | cell-free assay | competition with immobilised ligand | 1 µM | 81 |
| O=C(c1ccc(Nc2nccc(-c3cc4ccccc4s3)n2)cc1)N1CCC(N2CCCC2)CC1 | binding | competition with immobilised ligand | 1 µM | 19 |
| N[C@@H]1CCN(c2nccc(-c3cnn4ncccc34)n2)C1 | binding | – | 1 µM | 100 |
| C[C@H](c1cccc(C#N)c1)n1cc(Cl)cc(C(N)=O)c1=N | cell-free assay | competition with immobilised ligand | 1 µM | 80 |
| C=CC(=O)N1CCC(C(=O)NCC(=O)N2CCN(c3nc(-c4cnc(N)nc4C(F)F)nc(N4CCOCC4)n3)CC2)CC1 | binding | competition with immobilised ligand | 1 µM | 100 |
| CN(c1nccc(-c2cnn3ncccc23)n1)C1CC1 | binding | – | 1 µM | 99 |
| COc1ncc2cc3ccccc3nc2c1C#N | cell-free assay | competition with immobilised ligand | 5 µM | 100 |
| CN(C)c1nccc(-c2cnn3ncccc23)n1 | binding | – | 1 µM | 100 |
| FC(F)(F)Oc1cccc(-c2cnc3ccc(-c4ccncc4)nn23)c1 | binding | competition with immobilised ligand | 5 µM | 70 |
| Cc1cnn2ncc(-c3ccnc(N(C)C)n3)c2c1 | binding | – | 1 µM | 100 |
| C[C@@H](c1ccc(-n2cnc3c(N)ncnc32)cc1)N1CCc2nn(C)c(Cc3ccccc3)c2C1=O | binding | competition with immobilised ligand | 0.1 µM | 93 |
| CC1CCCN1c1nccc(-c2cnn3ncccc23)n1 (stereo not drawn) | binding | – | 1 µM | 86 |
| CS(=O)(=O)c1cc(C2(NC(=O)c3cncc4c3cnn4-c3ccc(F)cc3)CC2)ccn1 | cell-free assay | competition with immobilised ligand | 1 µM | 100 |
| F[C@@H]1CCN(c2nccc(-c3cnn4ncccc34)n2)C1 | binding | – | 1 µM | 89 |
| O=C(c1ccc(Nc2ncc(Cl)c(-c3ccc(Cl)s3)n2)cc1)N1CCC(N2CCCC2)CC1 | binding | competition with immobilised ligand | 1 µM | 4.7 |
